Results published in ChEMBL document CHEMBL3804757, “Cystoseira usneoides: A Brown Alga Rich in Antioxidant and Anti-inflammatory Meroditerpenoids” (J Nat Prod, 2016).

Key:
[1] = Antioxidant activity assessed as ABTS free radical scavenging activity after 6 mins by ABTS free radical decolorization assay relative to Trolox; assay type: physicochemical; set-up: concentration or dose not given beside the values; conditions: 0.1 h
Method in brief: (§1)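 ABTS•+ generated by mixing 7 mM ABTS with 2.45 mM potassium persulfate (1:1) and holding 12–18 h in the dark at room temperature. It was then diluted in EtOH to A734 0.70 ± 0.02. 100 μL ethanolic compound was added to 2 mL of radical solution, and A734 read after 6 min against an EtOH control. % inhibition = [(A0−A1)/A0]×100, done in triplicate; Trolox served as standard.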

[2] = Antiinflammatory activity against human THP1 cells assessed as inhibition of LPS-induced TNFalpha production pretreated for 1 hr before LPS challenge at 10 uM measured after 24 hrs by ELISA; assay type: functional, THP-1; set-up: scale not given: the % may be the effect or the level left
Method in brief: (§2)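 THP-1 cells (RPMI 1640, 10% FBS) differentiated to macrophages with PMA 0.2 μM final for 3 days, washed with cold PBS, then pre-incubated 1 h with compound diluted from DMSO stocks (0.1% DMSO). Stimulated with LPS at 1 μg/mL final. Supernatants taken after 24 h and TNF-α measured by ELISA. Dexamethasone 1 μM as positive control; an unstimulated control was included. Values are mean ± SE of four determinations.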

[3] = Cytotoxicity against human THP1 cells assessed as cell viability at 5 to 10 uM after 48 hrs by SRB assay; assay type: cell-based; conditions: thp-1, 48 h
[4] = Antiinflammatory activity against human THP1 cells assessed as inhibition of LPS-induced TNFalpha production pretreated for 1 hr before LPS challenge at 8 uM measured after 24 hrs by ELISA; assay type: functional, THP-1; set-up: scale not given: the % may be the effect or the level left; method in brief: as §2
[5] = Antiinflammatory activity against human THP1 cells assessed as inhibition of LPS-induced TNFalpha production pretreated for 1 hr before LPS challenge at 5 uM measured after 24 hrs by ELISA; assay type: functional, THP-1; set-up: scale not given: the % may be the effect or the level left; method in brief: as §2
[6] = Antioxidant activity assessed as ABTS free radical scavenging activity after 6 mins by ABTS free radical decolorization assay; assay type: physicochemical; method in brief: as §1

Activity [1] [%]	EC50 [6] [µM]	Structure (SMILES)	Activity [2] [%]	Activity [3]	Activity [4] [%]	Activity [5] [%]
37		COc1c(C)cc(O)cc1C/C=C(\C)CC(=O)/C=C(\C)CC/C=C(\C)CCC(O)C(C)(C)O (stereo not drawn)	21	Non-toxic		
37		COc1c(C)cc(O)cc1C/C=C(\C)CC(=O)/C=C(/C)CCCC(C)C(=O)CC(O)C(C)(C)O (stereo not drawn)		Non-toxic	21	
62		COc1c(C)cc(O)cc1C/C=C(\C)CC(=O)/C=C(/C)CCC[C@@]1(C)O[C@H](C(C)(C)O)C[C@H]1O		Non-toxic	21	
81		C/C(=C/C(=O)C/C(C)=C/Cc1cc(O)cc(C)c1O)CCCC(C)(O)C(=O)/C=C/C(C)(C)O (stereo not drawn)	81	Non-toxic		
37		COc1c(C)cc(O)cc1C/C=C(\C)CC(=O)/C=C(/C)CC/C=C(\C)C(O)CC1OC1(C)C (stereo not drawn)		Non-toxic	21	
87		C/C(=C\C(=O)C/C(C)=C/Cc1cc(O)cc(C)c1O)CCCC(C)(O)C(=O)/C=C/C(C)(C)O (stereo not drawn)	69	Non-toxic		
62		COc1c(C)cc(O)cc1C/C=C(\C)CC(=O)/C=C(\C)C(O)CCC(C)(O)C(=O)/C=C/C(C)(C)O (stereo not drawn)		Non-toxic	79	
62		COc1c(C)cc(O)cc1C/C=C(\C)CC(=O)/C=C(/C)CCC[C@@]1(C)O[C@@H](C(C)(C)O)CC1=O				
77		C/C(=C/C(=O)C/C(C)=C/Cc1cc(O)cc(C)c1O)CCCC(C)C(=O)/C=C/C(C)(C)O (stereo not drawn)	21	Non-toxic		
62		COc1c(C)cc(O)cc1C/C=C(\C)CC(=O)/C=C(/C)CC/C=C(\C)CCC(O)C(C)(C)O (stereo not drawn)		Non-toxic		59
77		C/C(=C\C(=O)C/C(C)=C/Cc1cc(O)cc(C)c1O)CCCC(C)C(=O)/C=C/C(C)(C)O (stereo not drawn)		Non-toxic		53
37		COc1c(C)cc(O)cc1C/C=C(\C)CC(=O)/C=C(\C)CCC[C@@]1(C)O[C@@H](C(C)(C)O)CC1=O				
	12	Cc1c(C)c2c(c(C)c1O)CCC(C)(C(=O)O)O2 (stereo not drawn) [TROLOX]				
